Source: PubChem BioAssay (The Scripps Research Institute Molecular Screening Center)
rCAG binder = molecules binding r(CAG) RNA repeats | AID 651821 | r(CAG) RNA repeat, TO-PRO-1 dye displacement fluorescence | 1.3% of 370,000 active | inhibition, % at 3 µM;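 active means inhibition above the plate cutoff, the mean of all test compounds on that plate plus 3 SD, cut at about 35% in these data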;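 further: 0% = DMSO alone and 100% = 100 µM mitoxantrone as full dye displacement; higher means more dye released from RNA so lower well fluorescence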
TAAR1 antag = human TAAR1 antagonism | 1.5% of 360,000 active | Q96RJ0 | CHO RD-HGA16 TAAR1, Fluo-8 calcium fluorescence, antagonist | inhibition, % at 3 µM;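 active means inhibition above a per-plate cutoff, the mean inhibition of test compounds on that plate plus 3 SD, cut at about 49% in these data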;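 further: 0% = DMSO plus EC80 beta-PEA response and 100% = DMSO alone without agonist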
Target sequence (Q96RJ0 whole entry, looked up): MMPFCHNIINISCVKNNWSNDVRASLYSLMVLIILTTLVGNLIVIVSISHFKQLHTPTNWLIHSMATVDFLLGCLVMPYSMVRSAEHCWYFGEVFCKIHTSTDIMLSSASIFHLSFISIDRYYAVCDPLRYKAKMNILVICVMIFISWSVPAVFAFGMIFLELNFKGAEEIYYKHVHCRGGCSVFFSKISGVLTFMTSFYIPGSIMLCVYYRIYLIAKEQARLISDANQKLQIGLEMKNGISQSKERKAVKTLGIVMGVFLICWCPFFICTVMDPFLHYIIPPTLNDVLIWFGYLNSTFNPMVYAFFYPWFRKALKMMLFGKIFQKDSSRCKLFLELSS
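Material: RD-HGA16 CHO cells with stable hTAAR1 and Gα16; Dosing: single nominal final test compound concentration of 3 µM; Schedule: seeding 17-24 h prior, 75-min 37 °C, 30-min RT dye loading; Detection: kinetic Fluo-8 calcium fluorescence measurement; Measure: % inhibition from peak post-agonist over basal fluorescence ratio; Benchmarks: vehicle and agonist controls.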
TAAR1 ag = human TAAR1 agonism. CHO RD-HGA16 TAAR1, Fluo-8 calcium fluorescence; vehicle wells 0%, saturating PEA agonist 100%. activation, % at 3 µM. 0.99% of 360,000 active. AID 624467;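 active means activation above the mean activation of all test compounds in the run plus 3 SD, cut at about 38% in these data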
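System: CHO-derived RD-HGA16 cells with stable Gα16 and human TAAR1. Times: 17-24 h plating, Fluo-8 75 min 37 °C, 30 min RT. Measured by: calcium-sensitive Fluo-8 signal, excitation 470-495, emission 515-575 nm. Read-out basis: % activation relative to PEA EC100 response. Control set: DMSO and PEA EC100. Repeats: no replicates (n 1).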
core dimer inh = HCV core protein dimerization inhibition; 0.33% of 300,000 active; TR-FRET GST/Flag-core106 dimerization, 1536-well; inhibition, % at 5 µM; AID 1899;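 active means inhibition above the mean of all tested compounds plus 3 SD, set per screening campaign, cut at about 45% in these data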
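Assay system: GST-tagged and Flag-tagged HCV core protein residues 1-106 / Times: compound-protein-antibody incubation 4 h at 22.5 °C / Signal: time-resolved FRET, ex 340 nm, em 617 and 671 nm / Evaluation: % inhibition based on acceptor/donor emission ratio / Benchmarks: wells lacking GST-core106 and wells with excess unlabelled core106 / Repeats: singlicate, one well per compound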
HCV NS3 hel inh = blocks Hepatitis C virus NS3 helicase unwinding | 0.56% of 290,000 active | inhibition, % at 10.9 µM | AID 1800 | NS3 helicase DNA unwinding, Cy5 molecular beacon fluorescence;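 active means inhibition above the mean of all tested compounds plus 3 SD, set per campaign, cut at about 35% in these data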;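 further: 0% = DMSO wells and 100% = thioflavine S control wells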
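Control set: DMSO versus 110 µM thioflavine S; Material: NS3 helicase fragment of HCV; Measured by: Cy5 fluorescence at 0 and 60 min, beacon hairpin quenching; Read-out basis: percent inhibition from t60/t0 fluorescence ratio; Times: reaction time 60 min, 25 °C; Repeats: single replicate; Compound dosing: single dose, 10.9 µM nominal final, DMSO 0.8% final.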
nonsel antag count = counter-screen for TAAR1 antagonists: nonselective antagonists | shares compounds with TAAR1 antag | counterscreen cell line, calcium fluorescence, antagonist mode | inhibition, % at 3 µM | 77% of 2,400 active | AID 651780; in the data active means inhibition above about 22%;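 further: CHO-Ga16 host cells stimulated with ATP at an EC80 level; 0% = agonist EC80 plus vehicle and 100% = vehicle without agonist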
TAAR1 antag conf = human TAAR1 antagonism, confirmed; shares compounds with TAAR1 antag; TAAR1-expressing cells, fluorescence antagonist read-out; inhibition, % at 3 µM; 40% of 2,400 active; in the data active means inhibition above about 49%;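 further: CHO-Ga16 host cells challenged with agonist PEA near its EC80; 0% = agonist at EC80 plus vehicle and 100% = vehicle with no agonist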
Ga16 nonsel ag = nonselective Ga16 agonist in TAAR1 antagonist counter-screen; shares compounds with TAAR1 antag; Ga16-expressing cells, calcium fluorescence, agonist counterscreen; activation, % at 3 µM; 18% of 2,400 active; AID 651953; in the data active means activation above about 12%;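 further: 0% = vehicle wells and 100% = saturating stimulus response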
TAAR1 ag counter = TAAR1 agonism, antagonist counter-screen; shares compounds with TAAR1 antag; hTAAR1 cell line, fluorescence activation, agonist mode; activation, % at 3 µM; 2% of 2,400 active; AID 651955; in the data active means activation above about 37%;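 further: CHO cells stably expressing TAAR1 with calcium dye readout; 0% = DMSO vehicle and 100% = full agonist response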
* marks the source's active call; other numbers are inactive results; . = not tested or not shown. Rows were chosen to be rich in hits. Some 3.7% of all compounds tested hit in one or more screens of this group.

SMILES | rCAG binder | TAAR1 antag | TAAR1 ag | core dimer inh | HCV NS3 hel inh | nonsel antag count | TAAR1 antag conf | Ga16 nonsel ag | TAAR1 ag counter
COc1cc(NC(=O)c2ccc(-c3cccc([N+](=O)[O-])c3)o2)ccc1NC(=O)C(C)C | -0.3 | 63.0* | 7.5 | -4.2 | 21.9 | 30.9* | 45.1 | 6.3 | 3.6
CC(=O)c1cccc(NC(=O)c2cccc3c(-c4cccc(C(N)=O)c4)coc23)c1 | 5.8 | 85.4* | 13.2 | . | . | 41.5* | 56.2* | 12.7* | 10.8
O=C(NC1CCCCN(Cc2cccc(C(F)(F)F)c2)C1=O)c1ccc(COc2ccccc2)cc1 (configuration not stated) | 0.9 | . | . | . | . | . | . | . | .
Cc1cc(C)c(S(=O)(=O)N2CCCOC2CNC(=O)C(=O)NCCc2c[nH]c3ccccc23)c(C)c1 (configuration not stated) | 4.2 | 75.5* | 32.2 | 4.4 | -5.7 | 52.2* | 67.8* | 18.4* | 23.6
CN(C)c1ccc(Nc2nc(N)c([N+](=O)[O-])c(N3CCOCC3)n2)cc1 | 3.3 | 54.2* | 14.2 | -41.7 | 10.5 | 21.9* | 35.6 | 6.6 | 5.9
COc1ccccc1CCn1cnc(Cc2cccc(F)c2)c1C(C)C | -0.2 | 41.9 | 37.0 | . | . | . | . | . | .
COc1ccc(N(Cc2cc3ccccc3[nH]c2=O)S(=O)(=O)c2ccc(C)cc2)cc1 | 2.9 | 54.9* | 0.9 | 16.9 | -22.9 | 21.3 | 36.4 | 7.7 | 9.3
Cc1ccc(C2c3[nH]c4ccccc4c3C[C@H]3C(=O)N(c4ccccc4C(=O)NCCN4CCOCC4)C(=O)N23)cc1 (some centres not stated) | 0.9 | 61.0* | 10.3 | -6.8 | -58.0 | 26.7* | 42.0 | 6.8 | 9.1
Cc1ccc2c(c1)N(CCCC(=O)N(C)Cc1ccccc1Cl)C(=O)CO2 | -1.4 | . | . | . | . | . | . | . | .
Cc1nc2ccccc2c2oc(C(=O)NCC3COc4ccccc4O3)cc12 (configuration not stated) | 4.8 | 54.5* | 4.0 | 6.5 | -6.8 | 35.5* | 41.6 | 9.5 | 8.3
CC(=O)Nc1ccc(S(=O)(=O)N(C)CC(=O)OCC(=O)c2cc(C)n(-c3ccc4c(c3)OCO4)c2C)cc1 | 14.1 | 55.7* | 11.4 | 14.8 | -19.5 | 22.7* | 35.9 | 7.4 | 5.7
CCOC(=O)Cc1csc(NC(=O)c2sc3nc4cc(C)ccc4cc3c2N)n1 | 15.5 | -18.0 | 6.0 | -8.7 | 24.1 | . | . | . | .
O=C(N/N=C/c1ccc2ncccc2c1)c1cc(-c2cccs2)nc2ccccc12 | 4.6 | 57.4* | 3.5 | 19.5 | 5.3 | 27.2* | 43.8 | 4.9 | 14.7
Cn1cc(C(=O)NCCN2CCN(c3cccc(Cl)c3)CC2)c2c3ccccc3n(C)c2c1=O | 10.8 | 56.3* | 24.6 | -2.4 | -6.2 | 28.9* | 43.1 | 6.2 | 6.3
O=C(CCn1c(=O)oc2ccccc21)N(Cc1ccccc1)c1ccccc1 | -1.1 | 69.5* | 3.3 | 3.2 | -15.1 | 23.3* | 49.8* | 5.8 | 5.2
Clc1ccc(-c2cc(C3CCNCC3)[nH]n2)cc1 | 1.2 | 18.0 | 3.7 | -7.3 | -11.9 | . | . | . | .
N#Cc1c(-c2ccccc2)cc(C2CC2)nc1SCC(=O)O | 13.6 | 7.7 | -1.4 | -3.1 | 9.0 | . | . | . | .
O=C(Cc1c[nH]c2ccccc12)Nc1ccc(Nc2cccnc2)c(-c2cccc(Cl)c2)c1 | 15.3 | 71.5* | 11.8 | . | . | 28.7* | 44.7 | 7.3 | 4.0
COc1ccccc1N(C)S(=O)(=O)c1ccc(C(=O)Nc2cccc(Br)c2)cc1 | 9.8 | 69.6* | 6.2 | . | . | 36.4* | 38.3 | 7.1 | 2.0
